Assay results as given in ChEMBL document CHEMBL1140052, “Novel insight in structure-activity relationship and bioanalysis of P-glycoprotein targeting highly potent tetrakishydroxymethyl substituted 3,9-diazatetraasteranes” (J Med Chem, 2008).
Calls of active or inactive are those of the source. The calls are words filed in the database; no cut-off is given here.

Legend:
[1] = system: L5178Y; test: Inhibition of P-glycoprotein expressed in mouse L5178Y cells measured by rhodamine 123 uptake assessed as fluorescence activity ratio relative to wild type mouse L5178 cells at 1 uM; format: cell-based
Procedure, shortened: (§1)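 Mouse T lymphoma parental L5178 and P-gp-expressing L5178Y cells at 2 × 10^6 cells/mL in serum-free McCoy's 5A medium. Compound added from DMSO stock, 10 min at rt. Rhodamine 123 then added (final 5.2 µM), 20 min at 37 °C. Two PBS washes, 1 × 10^4 cells read by flow cytometry. Ratio = subline/parental fluorescence, each corrected to its untreated control.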

[2] = system: L5178Y; test: Inhibition of P-glycoprotein expressed in mouse L5178Y cells measured by rhodamine 123 uptake assessed as fluorescence activity ratio relative to wild type mouse L5178 cells at 10 uM; format: cell-based; procedure, shortened: as §1
[3] = species: Homo sapiens; test: Induction of p-glycoprotein expression in human EPG 85-257 cells after 72 hrs by Western blot analysis; format: functional, cell-based
Procedure, shortened: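 Gastric carcinoma cells seeded at 5 × 10^5 cells/well and cultured 72 h with compound. Cells washed twice, proteins extracted with Triton X-100 and denatured 10 min at 95 °C. Protein quantified by amido black at 630 nm. 20 µg run on SDS-PAGE (4% stacking/6% resolving) and blotted. Probed with C219 (1:100) and peroxidase anti-mouse IgG (1:10000), chemiluminescence read-out. Anti-actin (1:50000) as loading control.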

SMILES | Ratio [1] | Ratio [2] | Activity [3]
OC[C@]12C3N(Cc4cccc(OCc5ccccc5)c4)C4[C@](CO)(C5N(Cc6cccc(OCc7ccccc7)c6)C1[C@]3(CO)[C@@H](c1ccccc1)[C@@]45CO)[C@@H]2c1ccccc1 | 117 | 205 | 
COc1ccc(CCN(C)CCCC(C#N)(c2ccc(OC)c(OC)c2)C(C)C)cc1OC (configuration not stated) | 2.1 | 4.1 | 
OC[C@]12C3N(Cc4ccccc4)C4[C@](CO)(C5N(Cc6ccccc6)C1[C@]3(CO)[C@H](c1ccc(OCc3ccccc3)cc1)[C@@]45CO)[C@H]2c1ccc(OCc2ccccc2)cc1 | 3.3 | 47 | 
OC[C@]12C3N(Cc4ccccc4)C4[C@](CO)(C5N(Cc6ccccc6)C1[C@]3(CO)[C@H](c1cccc(OCc3ccccc3)c1)[C@@]45CO)[C@H]2c1cccc(OCc2ccccc2)c1 | 65 | 125 | 
COc1ccc(CN2C3[C@]4(CO)C5N(Cc6ccc(OC)cc6)C6[C@](CO)(C2[C@@]6(CO)[C@@H](c2ccccc2)[C@@]35CO)[C@H]4c2ccccc2)cc1 | 3.5 | 13 | 
COc1ccc([C@H]2[C@@]3(CO)C4N(Cc5ccccc5)C5[C@]2(CO)C2N(Cc6ccccc6)C3[C@]4(CO)[C@H](c3ccc(OC)cc3)[C@@]52CO)cc1 | 4.3 | 57 | inactive
OC[C@]12C3N(Cc4ccc(OCc5ccccc5)cc4)C4[C@](CO)(C5N(Cc6ccc(OCc7ccccc7)cc6)C1[C@]3(CO)[C@H](c1ccccc1)[C@@]45CO)[C@H]2c1ccccc1 | 2.3 | 28 | 
OC[C@]12C3N(Cc4ccccc4)C4[C@](CO)(C5N(Cc6ccccc6)C1[C@]3(CO)[C@@H](c1ccccc1)[C@@]45CO)[C@@H]2c1ccccc1 | 4.1 | 29 | 
